Residues, ends and D or L forms follow the SMILES beside them. *: point of attachment. X10 = CCCOC[C@H](CC(C)C)N*
Molecular target: Gastrin-releasing peptide receptor (Mus musculus, UniProt P21729)
Assay: Compound was evaluated for mitogenic inhibition against Swiss 3T3 murine fibroblast cells.
Procedure, shortened: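 Swiss 3T3 monolayers grown to confluence, then serum-starved in serum-free DMEM for 48 h. Antagonist added together with 3 nM N-acetyl-GRP-20-27 amide and 23 nM [3H]thymidine. After a further 48 h, cells detached with trypsin/5 mM EDTA and filter-harvested; [3H]thymidine uptake measured. IC50 is the mean of at least two independent experiments.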

Gastrin-releasing peptide receptor, sequence (P21729 whole entry): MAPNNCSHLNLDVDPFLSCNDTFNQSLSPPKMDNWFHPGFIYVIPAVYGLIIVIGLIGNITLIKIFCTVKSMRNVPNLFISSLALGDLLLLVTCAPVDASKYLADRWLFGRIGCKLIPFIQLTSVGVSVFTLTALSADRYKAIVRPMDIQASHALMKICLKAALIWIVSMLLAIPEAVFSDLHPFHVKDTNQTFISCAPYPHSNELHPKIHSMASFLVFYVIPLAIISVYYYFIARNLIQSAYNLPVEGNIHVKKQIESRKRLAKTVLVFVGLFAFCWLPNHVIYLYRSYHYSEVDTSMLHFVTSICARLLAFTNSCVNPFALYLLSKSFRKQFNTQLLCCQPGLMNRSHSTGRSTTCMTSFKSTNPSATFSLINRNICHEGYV

IC50: 18 nM
Structure (SMILES): CCCOC[C@H](CC(C)C)NC(=O)[C@H](Cc1c[nH]cn1)NC(=O)CNC(=O)[C@@H](NC(=O)[C@H](C)NC(=O)[C@H](Cc1c[nH]c2ccccc12)NC(=O)[C@H](Cc1c[nH]cn1)NC(C)=O)C(C)C [2-{2-[2-[2-Acetylamino-3-(3H-imidazol-4-yl)-propionylamino]-3-(1H-indol-3-yl)-propionylamino]-propionylamino}-N-{[2-(3H-imidazol-4-yl)-1-(3-methyl-1-propoxymethyl-butylcarbamoyl)-ethylcarbamoyl]-methyl}-3-methyl-butyramide] (Ac-HWAVGH-X10)

Source: BindingDB's records for doi:10.1021/jm00111a027 (Merck Sharp & Dohme Research Laboratories, 1991)
